Experimental data reported in ChEMBL document CHEMBL1138087, “Synthesis and evaluation of N-aryl pyrrolidinones as novel anti-HIV-1 agents. Part 1” (Bioorg Med Chem Lett, 2006).

How the values were obtained:
HEK293 = assay: Cytotoxicity against HEK293T cells; format: functional; conditions: Homo sapiens
Method in brief: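 293T cells seeded at 700 cells/well and cultured 24 h at 37 °C under 5% CO₂. Serially diluted compound in DMSO added to uninfected cells, then a further 48 h at 37 °C. Viability read by fluorescence after Alamar Blue (diluted 1:1 in DMEM) and 4 h at room temperature.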

[1] = tested on: Human immunodeficiency virus 1; assay: Antiviral activity against wild type HIV1 virus; format: functional, organism-based
Method in brief: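 HEK 293T cells grown in DMEM with 10% FBS and Pen/Strep/Glutamine. Seeded at 700 cells/well, cultured 24 h at 37 °C under 5% CO₂. Serially diluted compound in DMSO added, then 1 h at 37 °C. HIV reporter virus added at MOI about 1.0, cells cultured a further 48 h at 37 °C. Luciferase read-out with Bright-Glo reagent.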

Compound | EC50 [1] | CC50 (HEK293)
COc1ccc([C@H]2CC(=O)N(c3cccnc3)C2)cc1OC1CCCC1 | 2.37 µM | > 10 µM
COc1ccc([C@H]2CC(=O)N(c3cccc(NCCCc4ccccc4)c3)C2)cc1OC1CCCC1 | 7.9 µM | > 10 µM
COc1ccc([C@H]2CC(=O)N(c3cccc(NCc4ccoc4)c3)C2)cc1OC1CCCC1 | 1.96 µM | > 10 µM
COc1ccc([C@H]2CC(=O)N(c3cccc(C#N)c3)C2)cc1OC1CCCC1 | 0.52 µM | > 10 µM
COc1ccc([C@H]2CC(=O)N(c3ccccc3C)C2)cc1OC1CCCC1 | > 10 µM | > 10 µM
COc1ccc([C@H]2CC(=O)N(c3ccc(C)cc3)C2)cc1OC1CCCC1 | 3.26 µM | > 10 µM
COc1ccc([C@H]2CC(=O)N(c3cccc(S(C)(=O)=O)c3)C2)cc1OC1CCCC1 | > 10 µM | > 10 µM
COc1ccc([C@H]2CC(=O)N(c3ccc(C(F)(F)F)cc3)C2)cc1OC1CCCC1 | 3.62 µM | > 10 µM
COc1ccc([C@H]2CC(=O)N(c3cccc(NCC4CCOC4)c3)C2)cc1OC1CCCC1 (stereo not given in full) | 1.02 µM | > 10 µM
CCCCNc1cccc(N2C[C@@H](c3ccc(OC)c(OC4CCCC4)c3)CC2=O)c1 | 6.96 µM | > 10 µM
COc1ccc([C@H]2CC(=O)N(c3cccc(C(F)(F)F)c3)C2)cc1OC1CCCC1 | 2.95 µM | > 10 µM
COc1ccc([C@H]2CC(=O)N(c3cccc(NC(=O)C(=O)c4cccs4)c3)C2)cc1OC1CCCC1 | 0.502 µM | > 10 µM
COc1ccc([C@H]2CC(=O)N(c3cccc(NS(=O)(=O)c4cccc(OC(F)(F)F)c4)c3)C2)cc1OC1CCCC1 | 0.8 µM | > 10 µM
COc1ccc([C@H]2CC(=O)N(c3cccc(NC(=O)C(C)=O)c3)C2)cc1OC1CCCC1 | 5.79 µM | > 10 µM
COc1ccc([C@H]2CC(=O)N(c3ccc(C#N)cc3)C2)cc1OC1CCCC1 | 0.66 µM | > 10 µM
COc1ccc([C@H]2CC(=O)N(c3ccccc3C#N)C2)cc1OC1CCCC1 | > 10 µM | > 10 µM
COc1ccc([C@H]2CC(=O)N(c3ccccc3C(F)(F)F)C2)cc1OC1CCCC1 | > 10 µM | > 10 µM
COc1ccc([C@H]2CC(=O)N(c3ccccn3)C2)cc1OC1CCCC1 | 2.63 µM | > 10 µM
COc1ccc([C@H]2CC(=O)N(c3cccc([S+](C)[O-])c3)C2)cc1OC1CCCC1 (stereo not given in full) | > 10 µM | > 10 µM

The remaining compounds from weak to strong by EC50 [1], led by results:

EC50 [1] | Compound | CC50 (HEK293)
0.502 µM | COc1cccc(C(=O)C(=O)Nc2cccc(N3C[C@@H](c4ccc(OC)c(OC5CCCC5)c4)CC3=O)c2)c1 | > 10 µM
0.419 µM | COc1ccc([C@H]2CC(=O)N(c3cccc(C)c3)C2)cc1OC1CCCC1 | > 10 µM
0.256 µM | COc1ccc(S(=O)(=O)Nc2cccc(N3C[C@@H](c4ccc(OC)c(OC5CCCC5)c4)CC3=O)c2)cc1 | > 10 µM
0.18 µM | COc1ccc([C@H]2CC(=O)N(c3ccc(S(C)(=O)=O)cc3)C2)cc1OC1CCCC1 | > 10 µM
0.124 µM | COc1ccc([C@H]2CC(=O)N(c3cccc(NC(=O)C(=O)c4cccc(N(C)C)c4)c3)C2)cc1OC1CCCC1 | > 10 µM
0.11 µM | COc1ccc([C@H]2CC(=O)N(c3ccncc3)C2)cc1OC1CCCC1 | > 10 µM
0.104 µM | COc1ccc(OC)c(S(=O)(=O)Nc2cccc(N3C[C@@H](c4ccc(OC)c(OC5CCCC5)c4)CC3=O)c2)c1 | 7.59 µM
0.102 µM | COc1ccc([C@H]2CC(=O)N(c3cccc(NS(=O)(=O)c4ccc(F)cc4)c3)C2)cc1OC1CCCC1 | > 10 µM
0.08 µM | COc1ccc([C@H]2CC(=O)N(c3cc(N)cc(F)c3)C2)cc1OC1CCCC1 | > 10 µM
0.053 µM | COc1ccc([C@H]2CC(=O)N(c3cccc(NS(=O)(=O)c4c(Br)nn(C)c4Cl)c3)C2)cc1OC1CCCC1 | > 10 µM
0.04 µM | COc1ccc([C@H]2CC(=O)N(c3ccc([S+](C)[O-])cc3)C2)cc1OC1CCCC1 (stereo not given in full) | 7.51 µM
